Only some compounds are listed: those with a hit (about 4.3% of all), similar ones and a draw of the others.
TAAR1 antag = antagonists of human TAAR1 | CHO RD-HGA16 TAAR1, Fluo-8 calcium fluorescence, antagonist | inhibition, % at 3 µM | 360,000 tested, 1.5% active;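 active = inhibition above a per-plate cutoff, the mean inhibition of test compounds on that plate plus 3 SD, cut at about 49% in these data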;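 also: 0% = DMSO plus EC80 beta-PEA response and 100% = DMSO alone without agonist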
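Material: RD-HGA16 CHO cells with stable hTAAR1 and Gα16; Dosing: single nominal final test compound concentration of 3 µM; Schedule: seeding 17-24 h prior, 75-min 37 °C, 30-min RT dye loading; Detection: kinetic Fluo-8 calcium fluorescence measurement; Measure: % inhibition from peak post-agonist over basal fluorescence ratio; Benchmarks: vehicle and agonist controls.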
OX1R antag-1 = antagonists of human orexin 1 receptor (OX1R). O43613. OX1R-expressing cells, FRET antagonist read-out. inhibition, % at 6.6 µM. 330,000 tested, 1.8% active; in the data active = inhibition mostly above about 38%, no sharp cut-off; inactive = mostly below about 40%;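 also: 0% = agonist challenge alone and 100% = reference antagonist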
Target sequence (O43613 whole entry, looked up): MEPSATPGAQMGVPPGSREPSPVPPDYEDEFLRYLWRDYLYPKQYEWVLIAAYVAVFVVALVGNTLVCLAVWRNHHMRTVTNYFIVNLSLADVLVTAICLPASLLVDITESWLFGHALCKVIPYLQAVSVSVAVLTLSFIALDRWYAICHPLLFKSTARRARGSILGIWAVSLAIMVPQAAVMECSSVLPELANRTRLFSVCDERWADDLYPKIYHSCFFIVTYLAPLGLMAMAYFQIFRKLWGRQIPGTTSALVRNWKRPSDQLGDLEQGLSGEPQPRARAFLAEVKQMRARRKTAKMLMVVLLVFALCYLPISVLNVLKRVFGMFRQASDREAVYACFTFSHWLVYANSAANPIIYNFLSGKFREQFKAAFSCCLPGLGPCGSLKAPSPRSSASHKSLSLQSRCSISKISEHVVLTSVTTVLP
GalR3 antag = antagonists of human GalR3 | O60755 | AID 651719 | HEK293 GalR3-CNG cAMP membrane potential fluorescence; galR3 body fused to GalR1 C-terminus | 360,000 tested, 0.44% active | inhibition, % at 3 µM;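 active = inhibition above the screen-wide average plus 3 SD, cut at about 13% in these data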;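 also: forskolin and galanin both at EC90 stimulate the cells; cAMP rise reported by CNG channel membrane potential dye signal; 0% = forskolin plus galanin with DMSO and 100% = forskolin alone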
OX1R antag-2 = human HCRTR1 antagonism; AID 434989; O43613; 330,000 tested, 0.43% active; inhibition, % at 5 µM; CHO/OX1R cells, Fluo-8 calcium fluorescence, orexin A;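 active = inhibition above its plate's threshold, mean inhibition of all tested compounds on the plate plus 3 SD, cut at about 37% in these data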;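 also: 0% = orexin A challenge wells and 100% = SB-334867-A antagonist wells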
TAAR1 agonist = human TAAR1 agonism; AID 624467; 360,000 tested, 0.99% active; Q96RJ0; CHO RD-HGA16 TAAR1, Fluo-8 calcium fluorescence; vehicle wells 0%, saturating PEA agonist 100%; activation, % at 3 µM;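 active = activation above the mean activation of all test compounds in the run plus 3 SD, cut at about 38% in these data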
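System: CHO RD-HGA16 cells carrying human TAAR1 plus Gα16; Incubation: 17-24 h seeding, 75 min 37 °C dye, 30 min RT; Measured by: Fluo-8 fluorescence, 5 s baseline then 140 s kinetic read; Control set: DMSO and PEA EC100; Replication: single well for each compound.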
CHO parental Ca = counter-screen for OX1R antagonists: effect in parental CHO cells; parental CHO-K1, ATP-induced calcium, Fluo-8 fluorescence; inhibition, % at 5.6 µM; 330,000 tested, 0.63% active;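 active = inhibition above that plate's mean sample inhibition plus 3 SD, cut at about 26% in these data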;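 also: 0% = ATP-challenged DMSO wells and 100% = DMSO wells without ATP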
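Assay system: untransfected parental CHO cell line. Also added: ATP agonist challenge. Dosing: one dose, 5.6 µM nominal. Measured by: Fluo-8 fluorescence. Read-out: % inhibition. Benchmarks: ATP wells versus no-ATP DMSO wells. Repeats: no replicates.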
GalR3 conf = confirmation of human galanin receptor 3 antagonists; shares compounds with GalR3 antag; HEK293 GalR3 CNG cAMP biosensor, membrane potential fluorescence; galR3 fused to GalR1 carboxy tail; challenged with forskolin and galanin at EC90; inhibition, % at 3 µM; 1,600 tested, 59% active; AID 652245;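 active = inhibition above the primary screen's cutoff, the mean inhibition of all screened compounds plus 3 SD, cut at about 13% in these data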;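 also: 0% = forskolin plus galanin and 100% = forskolin alone with DMSO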
CNG parental = acts as nonspecific agonist in parental HEK-CNG cells. activation, % at 3 µM. AID 652268. HEK293-CNG parental cells, cAMP membrane potential fluorescence; normalised: DMSO wells 0%, forskolin wells 100%. shares compounds with GalR3 antag. 1,600 tested, 10% active; in the data active = activation above about 1.3%
The depositor's hits bear a star; · = no result shown.

SMILES | TAAR1 antag | OX1R antag-1 | GalR3 antag | OX1R antag-2 | TAAR1 agonist | CHO parental Ca | GalR3 conf | CNG parental
CC(=O)N1c2ccc(S(=O)(=O)N3CCC(C(=O)Nc4cccc(C)n4)CC3)cc2CC1C (configuration not stated) | -1 | 15 | 51* | -27 | 10 | -3 | 94* | 0
COc1ccc(N2CCN(Cc3nc4c(c(=O)[nH]c(=O)n4C)n3CC(C)=O)CC2)cc1 | -20 | 14 | 13* | -11 | 1 | -10 | 1 | 0
COCc1cc(N2CCN(C(=O)OC(C)(C)C)C[C@@H]2C)ccc1Br | 39 | · | -7 | · | 2 | · | · | ·
CCOC(=O)c1c(C)[nH]c(C(C)=NNC(=O)Cn2nc(C)cc2C)c1C | 14 | 7 | 2 | -12 | 1 | -7 | · | ·
O=C1c2cccc(O)c2C(=O)c2c(O)cccc21 | · | 33 | · | -7 | · | -8 | · | ·
CCCSc1ncnc2[nH]ncc12 | -12 | · | -4 | · | 1 | · | · | ·
CSc1ccccc1OCc1cc(C(=O)N2CCC(c3ccncc3)CC2)no1 | 16 | 54 | 75* | 13 | 1 | 26 | 94* | 0
Cc1ccc(S(=O)(=O)NCc2ccncc2)c(C)c1C | 4 | 31 | 86* | 3 | 4 | 41* | 111* | -1
COc1cc(CC2COC(=O)C2(O)Cc2ccc(O)c(OC)c2)ccc1O (configuration not stated) | 4 | 16 | 48* | 1 | 6 | 12 | 9 | 0
COc1ccc(C(C(=O)NC2CCCC2)N(Cc2ccco2)C(=O)c2snc(C(N)=O)c2N)cc1OC (configuration not stated) | 43 | 11 | -6 | -12 | 14 | -4 | · | ·
C/C(N)=C(/C#N)C(=O)CSc1cc(Cl)ccc1Cl | -6 | 19 | -1 | -9 | 7 | -2 | · | ·
Cc1cc(Br)cn2c(Cc3ccccc3C(F)(F)F)c(-c3ccco3)nc12 | -14 | · | 18* | · | 1 | · | 45* | 1
S=C1NNC2(NN1)C1CC3CC(C1)CC2C3 | -23 | 38 | 15* | -12 | 3 | -8 | 3 | 0
CN1C=Nc2c(ncn2C2CCC(CO)O2)C1O (configuration not stated) | 11 | · | -8 | · | 1 | · | · | ·
COC(=O)N1C[C@H](Oc2ncccn2)[C@H]2C[C@@H]1c1ccccc1O2 | -35 | · | -1 | · | 3 | · | · | ·
O=C(COc1ccc2ccccc2c1Br)Nc1ccncc1 | -10 | 26 | 61* | 13 | 11 | 41* | 60* | 0
O=C(O)c1cccc(N2C(=O)c3cccc4cccc(c34)C2=O)c1 | -11 | · | -7 | · | 2 | · | · | ·
Cc1csc(C(=O)O)c1NC(=O)c1c(Cl)cccc1Cl | -26 | 3 | -10 | -16 | 6 | 9 | · | ·
CNc1ncnc2c1ncn2[C@@H]1O[C@H](CO)[C@@H](O)[C@H]1O | -3 | 16 | 77* | 9 | 0 | -2 | 17* | 0
CCNc1nc2c(c(=O)n(C)c(=O)n2C)n1Cc1ccc(Cl)cc1 | 9 | 16 | 22* | -12 | 5 | 36* | 71* | 0
C[C@H](CO)N1C[C@H](C)[C@@H](CN(C)S(=O)(=O)c2cccs2)Oc2ccc(NS(=O)(=O)c3ccccc3)cc2CC1=O | -4 | 4 | -1 | -15 | 1 | -13 | · | ·
CCCCNc1c(CC(C)C)nc2nc(C)cc(C)n12 | -4 | · | -8 | · | -1 | · | · | ·

Screening data (PubChem BioAssay)
